# Screening data deposited in PubChem by The Scripps Research Institute Molecular Screening Center.
# GalR3 antagonist: antagonists of human GalR3 | 360,000 tested, 0.44% active | HEK293 GalR3-CNG cAMP membrane potential fluorescence; galR3 body fused to GalR1 C-terminus | O60755 | inhibition, % at 3 µM;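 active = inhibition above the screen-wide average plus 3 SD, cut at about 13% in these data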;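 note: forskolin and galanin both at EC90 stimulate the cells; cAMP rise reported by CNG channel membrane potential dye signal; 0% = forskolin plus galanin with DMSO and 100% = forskolin alone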
# NR2E3 ag-1: NR2E3 (human) agonism; Q9Y5X4; GST-NR2E3/biotin-RetCOR TR-FRET, 1536-well; inhibition of corepressor binding, % at 4.78 µM; 320,000 tested, 0.12% active; AID 2300;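 active = percent inhibition above the cutoff of mean plus 3 SD of all tested compounds, set per screening campaign, cut at about 20% in these data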;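 note: 0% = DMSO wells and 100% = biotin wells as full block of FRET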
# Target sequence (Q9Y5X4 whole entry, looked up): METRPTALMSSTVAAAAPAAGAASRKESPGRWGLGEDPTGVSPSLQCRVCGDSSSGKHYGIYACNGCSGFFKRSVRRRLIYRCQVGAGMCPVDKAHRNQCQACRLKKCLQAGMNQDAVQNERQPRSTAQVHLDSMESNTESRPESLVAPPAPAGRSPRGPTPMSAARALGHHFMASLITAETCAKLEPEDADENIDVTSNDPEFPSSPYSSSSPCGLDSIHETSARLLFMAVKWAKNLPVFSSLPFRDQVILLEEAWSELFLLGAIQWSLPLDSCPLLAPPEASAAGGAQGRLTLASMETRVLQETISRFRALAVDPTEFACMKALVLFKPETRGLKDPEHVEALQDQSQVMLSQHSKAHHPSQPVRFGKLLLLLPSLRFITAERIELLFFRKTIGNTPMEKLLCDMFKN
#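 Material: NR2E3–RetCOR corepressor complex / Incubation: Compound–protein incubation for 5 h at 4 °C / Dosing: compound at 4.8 µM, single dose / Detection: time-resolved FRET / Benchmarks: high control biotin, low control 0.6% DMSO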
# NR2F2 inh: blocks human COUP-TFII nuclear receptor | P24468 | HEK293T NGFI-A luciferase reporter, luminescence | inhibition, % at 8.6 µM | 370,000 tested, 0.7% active | AID 686940;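 active = inhibition above a per-plate cutoff, mean inhibition of test wells between control levels plus 3 SD, cut at about 38% in these data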;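 note: cells cotransfected with COUP-TFII expression vector driving the NGFI-A reporter; 0% = median of COUP-TF2 test wells and 100% = reporter-only cells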
# SMARCA2 act: SMARCA2 function activation, primary screen; MG213 cells, MMTV-luciferase reporter, dexamethasone, overnight; activation, % at 9.1 µM; 370,000 tested, 1% active; in the data active = activation above about 7.8%;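 note: 0% = vehicle wells and 100% = reference activator wells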
# NR2E3 ag-2: agonists of human NR2E3 nuclear receptor. Q9Y5X4. inhibition of corepressor binding, % at 3.98 µM. AID 602229. 360,000 tested, 0.35% active. CHO-S Gal4-NCOR/VP16-NR2E3 two-hybrid, luciferase;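 active = inhibition above the mean of all tested compounds plus 3 SD, cut at about 70% in these data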;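 note: 0% = DMSO with NR2E3 transfected cells and 100% = cells lacking NR2E3 construct; higher means lower luciferase signal from less NR2E3 corepressor binding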
# * hit, by the source's call; / = no result shown. A selection: hits, their analogues and other compounds. The true share with any hit is near 2.2%.
SMILES,GalR3 antagonist,NR2E3 ag-1,NR2F2 inh,SMARCA2 act,NR2E3 ag-2
C=CCOn1c(=O)c(-c2cc3ccccc3o2)[n+]([O-])c2ccccc21,-3,-1,-64,7.9*,-153
COc1ccc2c(c1)-c1c(ssc1=S)C(C)(C)N2C(=O)CSC1=NCCS1,-8,-2,52*,-2,10
NC(=O)[C@@H]1CCCN1C(=O)[C@H]1O[C@@H](n2ccc(N)nc2=O)[C@H](O)[C@@H]1O,-8,/,0,-3,/
Cc1ccc(CN[C@@H]2CC[C@@]34CCCN3C(=O)CCC[C@H]4C2)cc1,/,/,-15,/,/
COc1c2c(c(OC)c3c1c(=O)c1ccccc1n3C)OCO2,3,/,18,7.9*,-8
COC(=O)c1cc(-c2ccc(C)c(C)c2)c(=O)n2c1CCC2,/,/,-4,-1,/
O=C(O)C1=CC(=C(c2ccc(O)c(C(=O)O)c2)c2ccc(O)c(C(=O)O)c2)C=CC1=O,/,30*,/,/,/
Cc1ccc(S(=O)(=O)N2OC(c3ccccc3)C[C@H]2CC=C(c2ccccc2)c2ccccc2)cc1 (some centres undefined),/,/,13,/,/
Cc1ccc(Cc2c(-c3ccc(Cl)cc3)nc3cc(C)ccn23)cc1,-7,/,-60,7.8*,-73
O=C(COC(=O)Cc1c(Cl)cccc1Cl)NCC1CCCO1 (centres undefined),14*,-2,-13,2,-6
CC(Cc1ccccc1)NC(=O)c1ccc([N+](=O)[O-])cc1 (centres undefined),-3,-2,-36,7.8*,-67
CCC(O)(c1ccc(NC(=O)OC(C)(C)C)cc1)c1cc(OC)cc(OC)c1 (centres undefined),/,/,7,-4,/
O=S1(=O)CC2c3ccccc3CN2CN1Cc1ccccc1 (centres undefined),/,/,-14,-1,/
O=C(COc1ccccc1C(=O)NCc1ccccc1)Nc1ccc(I)cc1,/,/,1,-3,/
C#CCNC(=O)C[C@H]1C[C@@]2(C(=O)OC)C(=C[C@H](C(C)(C)C)O[C@@H]2C)N(Cc2ccc(Cl)cc2Cl)C1=O,/,/,-5,-3,/
COc1ccccc1N1CCN(c2ncnc3nc[nH]c23)CC1,7,5,3,7.9*,-18
CN(CC(=O)Nc1ccc(F)cc1Cl)Cc1cccs1,-11,2,5,1,-18
CN(C)Cc1csc(NC(=O)Nc2ccccc2Oc2ccccc2)n1,-8,/,-2,7.9*,-4
Cc1ccc(C)c(OCc2nc(-c3cccnc3)no2)c1,-2,0,-7,-1,-22
COC(=O)[C@H]1C[C@@]2(C)c3ccccc3N(S(=O)(=O)c3ccccc3)[C@H]2N1,/,/,-7,-2,/
CC(N)=Nc1ccc([N+](=O)[O-])cc1,-1,-3,-20,-1,-16
Cc1ccc2[nH]c(O)c(N=NC(N)=S)c2c1,-2,-7,-10,3,-22
c1ccc(-c2cn3ccccc3n2)cc1,-2,/,-39,7.9*,-125
COc1ccc(-c2oc(=O)c3cc(OC)c(OC)cc3c2-c2ccc3c(c2)OCO3)cc1,-2,/,-21,5,-3
CCCCn1c(NC(=O)c2ccccc2Cl)c(C#N)c2nc3ccccc3nc21,-2,19,28,-4,96*
SMILES,GalR3 antagonist,NR2E3 ag-1,NR2F2 inh,SMARCA2 act,NR2E3 ag-2
N#CC(c1ccc(Cl)cc1)c1ccc2c(C(F)(F)F)cc(C(F)(F)F)nc2n1 (centres undefined),36*,0,58*,-11,62
Cc1cccc(C)c1OCC(=O)Nc1cccc(C(=O)O)c1,-5,0,-40,7.9*,-161
COC(=O)[C@]1(CNS(=O)(=O)C2CC2)CC(=O)N(C)[C@@H]1c1ccccc1,/,/,-21,-1,/
CCOc1ccc(C(=O)NCc2cccs2)cc1,-5,0,-22,7.9*,-18
O=C1COc2ccc(S(=O)(=O)CCC(=O)N3CCN(c4ccccc4)CC3)cc2N1,-5,-2,-14,-3,-23
C[C@@H]1CN(Cc2nnnn2CC(=O)NCCCn2cccn2)C[C@H](C)O1,2,/,-8,7.9*,-12
O=C(Nc1ccc(-c2nc3ccc(NC(=O)c4cccs4)cc3[nH]2)cc1)c1cccs1,-5,-53,-71,9.1*,-5
O=C1C(Nc2ccccc2)=C/C(=N/S(=O)(=O)c2cccs2)c2ccccc21,/,6,/,/,102*
COc1ccc(C2/C=C\CN(C(=O)Nc3ccc(C(F)(F)F)cc3)CC(=O)N2Cc2ccc(F)cc2)cc1 (centres undefined),/,-4,/,/,82*
COc1ccc(-c2cc(C(F)(F)F)nc(N3CCCCCC3)n2)cc1,-1,4,-4,0,6
C[C@H](O)[C@@H]1CN2CCc3ccc(N4CCOCC4)cc3[C@@H]2C[C@@H]1N(C)C(=O)c1ccccc1F,/,/,18,1,/
CC1CCN(c2oc(-c3ccc(F)cc3)nc2C#N)CC1,-8,4,-26,7.8*,-43
COc1ccc(-n2c(CN3CCN(Cc4ccccc4)CC3)nc3ccc([N+](=O)[O-])cc3c2=O)c(OC)c1,3,-2,-3,4,-17
O=C(CCCc1nc2ccccc2s1)NC(c1ccccc1)c1ccccc1,0,-3,-3,7.9*,-12
Cn1nnnc1Sc1ncnc2scc(-c3ccc(C(F)(F)F)cc3)c12,-2,3,-50,-2,17
CCCCCCCCN1C(=O)[C@@H](CC(=O)NCCCOC)C[C@@]2(C(=O)OC)C1=C[C@H](COCc1ccccc1)O[C@@H]2C,/,/,5,-1,/
N#Cc1c(-c2ccc(Cl)cc2)n(O)c2ccccc12,/,/,/,/,98*
CCOC(=O)c1ccc2[nH]c(C)c(C)c2c1,-3,0,-20,7.9*,-59
CCOC(=O)/C(=C\c1ccc(Cl)cc1)c1nc2sc(C)c(C)c2c(=O)[nH]1,14*,1,11,-2,13
O=c1c2[nH]c3ccccc3c2ncn1CCC1=CCCCC1,-3,-2,-8,-1,-38
O=C(CSc1nnc(Cc2ccccc2)o1)c1ccc(F)cc1,-6,0,0,0,-7
CCOC(=O)C1CCCN(C2CCN(Cc3nc(-c4ccccc4)no3)CC2)C1 (centres undefined),-1,1,-14,1,9
CC(Cc1ccccc1)NC(=O)/C=C/c1ccc([N+](=O)[O-])cc1 (centres undefined),-2,-3,-2,-3,3
Cc1cccc(NC(=O)c2cccnc2)c1,-4,2,-9,7.8*,-18
COC(=O)CC1C(=O)NC(C)=C1C(=O)OC (centres undefined),/,0,/,/,/
COc1cc(C2CC(=O)Oc3cc(O)ccc32)cc(OC)c1OC (centres undefined),-4,/,11,-4,-7
